Screening data from PubChem BioAssay.
Sampled rows, rich in hits. Any-hit rate of the full collection: about 4.3%.
Beta2AR agonist: beta2AR agonists driving receptor internalization, primary screen, cell-based, FAP fluorogen, flow cytometry; Am2.2-beta2AR cells; hit rate 0.43% among 340,000; response, % (no concentration beside the values); Beta-2 adrenergic receptor (Homo sapiens), P07550;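 active = response above a set limit, near 3 SD of response in nonfluorescent compounds, cut at about 42% in these data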
Target sequence (P07550 whole entry, looked up): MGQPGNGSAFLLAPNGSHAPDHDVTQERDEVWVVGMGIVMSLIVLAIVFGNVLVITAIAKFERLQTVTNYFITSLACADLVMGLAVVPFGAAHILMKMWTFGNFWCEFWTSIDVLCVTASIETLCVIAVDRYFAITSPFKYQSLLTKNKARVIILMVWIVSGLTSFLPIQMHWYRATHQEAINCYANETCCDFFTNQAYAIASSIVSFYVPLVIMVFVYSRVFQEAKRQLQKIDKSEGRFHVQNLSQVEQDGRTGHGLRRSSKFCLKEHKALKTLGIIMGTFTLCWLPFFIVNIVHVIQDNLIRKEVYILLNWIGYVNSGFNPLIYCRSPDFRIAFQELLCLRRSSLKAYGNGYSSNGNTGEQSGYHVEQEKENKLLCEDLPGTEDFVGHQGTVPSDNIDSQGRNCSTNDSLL
TAAR1 antag: human TAAR1 antagonists, primary screen, Fluo-8 calcium fluorescence, CHO RD-HGA16 cells; Trace amine-associated receptor 1 (Homo sapiens), Q96RJ0; hit rate 1.5% among 360,000; antagonist; inhibition, % at 3 µM; AID 624466, 2012;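 active = inhibition above a per-plate cutoff, the mean inhibition of test compounds on that plate plus 3 SD, cut at about 49% in these data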;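 note: 0% = DMSO plus EC80 beta-PEA response and 100% = DMSO alone without agonist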
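Test system: hTAAR1-expressing CHO RD-HGA16 cells, Gα16-coupled; Probe or stimulus: EC80 β-phenethylamine stimulus; Compound dosing: single nominal final test compound concentration of 3 µM; Timing: 140 s kinetic read after compound, 140 s after agonist; Signal: Fluo-8 calcium-sensitive fluorescence; Measure: % inhibition of agonist calcium response; Controls: DMSO and EC80 PEA controls.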
MC4R barr agon: MC4R agonists recruiting beta-arrestin, primary screen, cell-based, luminescence, agonist arm of biased-ligand search. hit rate 0.98% among 360,000. Melanocortin receptor 4 (Homo sapiens), P32245. U2OS MC4R beta-arrestin complementation; percent of melanotan II response, DMSO zero. activation, % at 8.9 µM;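 active = activation above a per-plate cutoff, the mean activation of sample wells on that plate plus 3 SD, cut at about 8% in these data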
HTR2A ag: mouse Htr2a agonists via beta-arrestin recruitment, primary screen, cell-based, luminescence; 5-hydroxytryptamine receptor 2A (Mus musculus), P35363; CHO-K1 mHTR2A beta-arrestin complementation; percent of 30 µM serotonin response; activation, % at 7.6 µM; hit rate 0.66% among 360,000; AID 624169, 2012;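 active = activation above a run cutoff, the mean activation of all tested compounds plus 3 SD, cut at about 14% in these data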;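 note: 0% = plate median of compound wells and 100% = 30 µM serotonin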
MC4R antag cAMP: MC4R antagonists of cAMP signaling, primary screen, cell-based, TR-FRET, antagonist arm of biased-ligand search; hit rate 0.48% among 360,000; AID 540295, 2011; MC4R-expressing cells, MTII-stimulated cAMP, LANCE TR-FRET; inhibition, % at 6.5 µM; Melanocortin receptor 4 (Homo sapiens), P32245;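 active = inhibition above its plate's cutoff, the mean of tested wells on that plate plus 3 SD, cut at about 29% in these data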;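 note: 0% = Melanotan II alone and 100% = Melanotan II plus saturating MCL0020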
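material = U2OS cells stably expressing human melanocortin 4 receptor (MC4R) | also added = Melanotan II challenge | dosing = single nominal compound dose of 6.5 µM | detection = TR-FRET with Eu-cAMP and labeled anti-cAMP, 671 nm | replication = singlicate | timing = compound 30 min, challenge 1 h, detection 1 h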
TAAR1 agonist: human TAAR1 agonists, primary screen, Fluo-8 calcium fluorescence, CHO RD-HGA16 cells; activation, % at 3 µM; hit rate 0.99% among 360,000; vehicle wells 0%, saturating PEA agonist 100%; Trace amine-associated receptor 1 (Homo sapiens), Q96RJ0;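 active = activation above the mean activation of all test compounds in the run plus 3 SD, cut at about 38% in these data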
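test system = CHO RD-HGA16 cells carrying human TAAR1 plus Gα16 | schedule = 17-24 h seeding, 75 min 37 °C dye, 30 min RT | compound dosing = 3 µM single concentration | control set = DMSO and PEA EC100 | replicates = n 1 | signal = Fluo-8 fluorescence, 5 s baseline then 140 s kinetic read | measure = percent activation vs PEA EC100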
cAMP nonselect: nonselective cAMP signaling inhibitors, parental cells, counter-screen for MC4R biased antagonist project, cell-based, TR-FRET, U2OS, forskolin, triplicate; inhibition, % at 6.5 µM; hit rate 26% among 1,600; AID 602193, 2012; shares compounds with MC4R antag cAMP; LANCE TR-FRET;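 active = mean inhibition over triplicates above the low-control well mean plus 3 SD, set per campaign, cut at about 13% in these data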;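 note: signal is single emission at 671 nm which falls as cellular cAMP rises; 0% = forskolin-stimulated wells and 100% = buffer without forskolin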
MC4R antag conf: MC4R cAMP antagonists, retest, confirmation, cell-based, TR-FRET; shares compounds with MC4R antag cAMP; MC4R-expressing cells, MTII-stimulated cAMP; inhibition, % at 6.5 µM; hit rate 27% among 1,600; AID 602195, 2012; in the data active = inhibition above about 29%;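 note: 0% = agonist stimulated wells alone and 100% = agonist stimulated wells plus saturating reference antagonist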
Numbers without * were called inactive; . = no result given.

SMILES | Beta2AR agonist | TAAR1 antag | MC4R barr agon | HTR2A ag | MC4R antag cAMP | TAAR1 agonist | cAMP nonselect | MC4R antag conf
COc1ccc(C(C)=O)cc1Cn1c(=O)cc(C)[nH]c1=O | 2 | 5 | 1 | 2 | 30* | -2 | -2 | -9
FC(F)(F)c1cnc(Oc2cccc3ccccc23)c(Cl)c1 | 0 | -15 | 2 | 3 | 29* | -2 | -2 | -6
COc1cccc(C(=O)Nc2ccc(S(=O)(=O)Nc3cc(C)nc(C)n3)cc2)c1 | 2 | -20 | -1 | -2 | 29* | 4 | -1 | -1
Cc1cccc(Cn2ncc(Cl)c(Cl)c2=O)c1 | 33 | -12 | -2 | 2 | 37* | 12 | 32* | 50*
O=C(Nc1ccc(F)cc1)C1CCCN(S(=O)(=O)c2cccc3nonc23)C1 (centres undefined) | -4 | 7 | 1 | -2 | 32* | 0 | 0 | 8
O=C(CN1CCCCC1)Nc1cc(S(=O)(=O)N2CCOCC2)ccc1N1CCCC1 | 3 | -6 | -1 | 5 | 1 | 7 | . | .
COc1ccc(NC(=O)c2cccc(-n3c(C)ccc3C)c2)c(OC)c1 | -6 | 10 | -1 | 2 | 29* | 1 | 1 | -4
Cc1cc(C(=O)CSc2nnc(N)s2)c(C)n1CCc1ccc(F)cc1 | 4 | -7 | -1 | -4 | 1 | 22 | . | .
CCCc1nc(SCC(=O)Nc2nc3c(s2)CCCC3)c2ccccc2n1 | -4 | 0 | 2 | 0 | 36* | -1 | 11 | 27
COCCNC(=O)CSc1nc2cc(OC)c(OC)cc2c(=O)n1Cc1ccc(OC)cc1 | -2 | -3 | -1 | 1 | 9 | 4 | . | .
COc1ccc(Nc2nc(NN)nc(Nc3ccc(OC)cc3)n2)cc1 | 17 | 36 | 0 | 2 | 17 | 2 | . | .
CCOC(=O)[C@]12CCCC=C1N(Cc1cccc3ccccc13)C(=O)[C@H](CC(=O)N1CCSCC1)C2 | . | -1 | . | 0 | . | -1 | . | .
COC(=O)CCC(=O)c1oc2ccccc2c1NC(=O)CCCN1C(=O)c2ccccc2C1=O | 2 | 6 | 1 | 1 | 14 | 1 | . | .
CC(=O)O[C@H]1C=C[C@@H](NC(=O)OC(C)(C)C)C1 | . | -1 | . | . | . | 0 | . | .
C[C@@H]1CN([C@H](C)CO)C(=O)c2c(c3ccccc3n2C)-c2ccccc2CO[C@H]1CN(C)C(=O)NC1CCCCC1 | . | -22 | 2 | 1 | 19 | 2 | . | .
CC(C)(CO)NCc1cc(Br)ccc1OCc1ccccc1 | -3 | -16 | -1 | -1 | 13 | 1 | . | .
CC1CCN(C(=O)c2ccc3c(c2)NC(=O)/C(=C/c2ccccc2)S3)CC1 | 9 | -22 | 8.8* | -2 | 35* | 1 | -1 | 2
Cc1ccc(NC(=O)CN(C)C(=O)COC(=O)C2=COCCO2)cc1 | -2 | -13 | -4 | 14 | 6 | 0 | . | .
O=C(Nc1ccccc1C(F)(F)F)c1c(F)cccc1Cl | -5 | -7 | 2 | 2 | 30* | 3 | 1 | -6
OCCN(Cc1ccccc1)c1ncnc2sccc12 | 5 | 3 | -1 | 2 | -3 | 3 | . | .
